# Shown are actives, neighbours in structure and some others; about 2.4% of the full set was active somewhere.
# Apaf-1 inh: blocks human Apaf-1 apoptosome activity; reconstituted apoptosome caspase-3 activity, DEVD-Rh110 fluorescence; hit rate 0.71% among 330,000; inhibition, % at 20 µM; active means inhibition of at least 40% at 20 µM;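 further: plate controls were DMSO wells for no effect and DEVD-CHO caspase inhibitor wells for full effect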
# Target sequence (O14727 whole entry, looked up): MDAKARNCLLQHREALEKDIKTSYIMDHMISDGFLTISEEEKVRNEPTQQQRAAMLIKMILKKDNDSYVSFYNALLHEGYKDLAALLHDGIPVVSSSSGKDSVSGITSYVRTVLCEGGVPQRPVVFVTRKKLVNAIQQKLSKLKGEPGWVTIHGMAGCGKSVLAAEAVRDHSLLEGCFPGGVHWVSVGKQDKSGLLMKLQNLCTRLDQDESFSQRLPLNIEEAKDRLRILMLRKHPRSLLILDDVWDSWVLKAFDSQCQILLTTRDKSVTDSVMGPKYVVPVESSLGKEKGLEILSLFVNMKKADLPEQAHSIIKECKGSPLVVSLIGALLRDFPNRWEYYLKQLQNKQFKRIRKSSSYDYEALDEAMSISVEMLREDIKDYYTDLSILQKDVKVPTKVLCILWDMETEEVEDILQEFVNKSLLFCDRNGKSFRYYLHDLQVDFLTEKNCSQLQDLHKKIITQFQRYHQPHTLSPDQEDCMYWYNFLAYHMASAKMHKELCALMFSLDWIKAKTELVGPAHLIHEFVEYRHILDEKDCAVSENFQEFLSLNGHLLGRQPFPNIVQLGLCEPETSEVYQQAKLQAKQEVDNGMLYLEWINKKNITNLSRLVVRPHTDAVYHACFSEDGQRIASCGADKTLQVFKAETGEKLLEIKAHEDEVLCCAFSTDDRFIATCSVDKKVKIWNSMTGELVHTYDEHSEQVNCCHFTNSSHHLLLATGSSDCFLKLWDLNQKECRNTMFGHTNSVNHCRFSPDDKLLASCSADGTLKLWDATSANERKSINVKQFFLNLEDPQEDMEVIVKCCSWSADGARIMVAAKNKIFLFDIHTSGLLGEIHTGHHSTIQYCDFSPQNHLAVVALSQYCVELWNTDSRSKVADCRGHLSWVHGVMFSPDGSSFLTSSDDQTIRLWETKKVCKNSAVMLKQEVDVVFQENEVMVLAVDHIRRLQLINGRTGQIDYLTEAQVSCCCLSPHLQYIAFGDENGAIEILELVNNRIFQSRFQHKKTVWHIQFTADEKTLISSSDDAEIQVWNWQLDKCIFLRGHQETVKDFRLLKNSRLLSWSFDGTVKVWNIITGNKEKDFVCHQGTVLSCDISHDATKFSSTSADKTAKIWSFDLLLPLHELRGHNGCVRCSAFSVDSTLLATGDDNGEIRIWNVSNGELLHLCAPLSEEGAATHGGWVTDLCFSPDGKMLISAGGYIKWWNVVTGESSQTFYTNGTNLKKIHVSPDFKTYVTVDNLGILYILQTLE
#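 System: Apoptosome proteins | Medium: Hepes pH 7.5 with detergent and BSA | Also added: Cytochrome c trigger plus (Z-DEVD)2-Rh110 caspase-3 substrate | Incubation: 30 min compound preincubation, 50 min activation, room temperature | Detection: Rhodamine 110 fluorescence at Ex 480/Em 540 nm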
# FID counter: fluorescent intercalator displacement, NS3 helicase counter-screen; DNA fluorescent intercalator displacement, fluorescence; inhibition, % at 7.9 µM; hit rate 0.17% among 290,000; in the data active means inhibition above about 37%;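 further: 0% = vehicle and 100% = reference compound; higher means more ethidium bromide displaced from hairpin DNA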
# UBC13 polyUb: inhibitors of human UBC13 polyubiquitin chain formation; hit rate 0.47% among 330,000; inhibition, % at 20 µM; TR-FRET; P61088; in the data active means inhibition above about 45%, passing the limit was not always enough
# ANO1 block: inhibitors of mouse TMEM16A calcium-activated chloride channel. Q8BHY3. HEK293 TMEM16A/YFP iodide influx fluorescence, ionomycin. normalized B-score (activity score, 25-100; higher = stronger inhibition) at 10 µM. hit rate 1.2% among 310,000. AID 588511;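 active means ratio plate-corrected score three or more library SD toward inhibition, starting fluorescence score within five deviations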;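 further: score derived from kinetic fluorescence span divided by baseline fluorescence per well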
# TMEM16A act: mouse TMEM16A channel activation, primary screen; hit rate 0.3% among 340,000; AID 623877; B-score at 10 µM; HEK293 TMEM16A/YFP-H148Q/I152L, iodide quench fluorescence; active compounds read low; Q8BHY3;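 active means fluorescence-ratio B-score plate-corrected deviation score at least 3 library SD below zero, with starting fluorescence score within 5 deviations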;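 further: channel opened by trigger with iodide after compound preincubation; score built on the fluorescence ratio of max minus min over baseline; more negative score means more quench and so TMEM16A activation or potentiation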
# Apaf-1 inh conf2: Apaf-1 inhibition, single-dose confirmed; shares compounds with Apaf-1 inh; reconstituted apoptosome, caspase-3 DEVD-Rh110 fluorescence; inhibition, % at 20 µM; hit rate 25% among 1,800; AID 504614;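 active means mean inhibition of at least 40% at 20 µM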;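 further: plate controls were DMSO wells for no effect and DEVD-CHO caspase inhibitor control wells for full effect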
# Rh110 quench: Rh110 signal interference in Apaf-1 inhibitor counter-screen. shares compounds with Apaf-1 inh. Rh110 fluorescence interference, quenched caspase reaction. activation (fluorescence interference), % at 20 µM. 1,800 tested, under 10 active. AID 504615;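 active means signal rise of 40% or more at 20 µM, treated as a fluorescence artifact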
# Apaf1 inh interf: Apaf-1 inhibitor counter-screen fluorescence artifact | shares compounds with Apaf-1 inh | fluorescence interference counterscreen, Apaf-1 assay format | IC50, µM | 460 tested, under 10 active | AID 588538; call rule not given here
# An asterisk follows results filed as active; i = inactive; nt = not tested or not shown.
SMILES,Apaf-1 inh,FID counter,UBC13 polyUb,ANO1 block,TMEM16A act,Apaf-1 inh conf2,Rh110 quench,others
O=C1NCC(c2ccccc2)C1C(=O)N/N=C\c1ccc(-c2cccc(Cl)c2Cl)o1 (stereo not drawn),40.0*,-20.9,2.1,i,i,20.3,7.2,
CC[C@]12c3[nH]c4ccc(OC)cc4c3CCN1C(=O)C(CC(=O)NC/C=C(\C)CCC=C(C)C)C[C@@H]2C(=O)N1CCN(C(=O)c2ccco2)CC1 (stereo partly drawn),40.2*,nt,nt,nt,i,24.9,6.2,
CN(C)CCCN(C(=O)c1ccc(S(=O)(=O)N(C)C)cc1)c1nc2ccc(F)cc2s1,-16.6,10.1,13.8,i,i,nt,nt,
CCCCC[n+]1ccn(C2=C([O-])c3ccccc3C(=O)/C2=N\S(=O)(=O)c2ccccc2)c1,52.9*,-5.1,-90.8,i,i,62.5*,7.9,Apaf1 inh interf=>100
O=C(Nc1cccc(S(=O)(=O)N2CCCC2)c1)c1ccco1,-11.6,nt,6.3,nt,i,nt,nt,
N#Cc1c(N)n(CCOC(=O)c2cccc(Br)c2)c2nc3ccccc3nc12,45.9*,-11.3,-17.1,i,i,19.8,10.6,
O=C1Nc2ccc(S(=O)(=O)NCc3ccco3)c3cccc1c23,49.5*,-1.9,-23.3,i,i,22.0,16.7,
COc1cc(/C=C2/C(=O)N(c3ccc([N+](=O)[O-])cc3)N=C2N2CCOCC2)ccc1O,86.4*,-1.1,-126.0,i,i,39.4,3.2,
O=C(CCn1c(=O)c2cccn2c2cccnc21)NCc1cccc(Cl)c1,2.1,-10.5,-2.6,i,i,nt,nt,
CC[C@]12C(=O)N(C)C[C@H]([C@@H]3C(=O)N(Cc4ccccc4)C(=O)[C@@H]31)N2C(=O)c1ccc(F)cc1,nt,nt,nt,nt,i,nt,nt,
CN(C)C(=O)c1ccc(-c2cc3onc(-c4ccccc4)c3c(=O)n2C)cc1,10.1,nt,2.8,nt,i,nt,nt,
COc1ccc(CCN2C(=O)c3[nH]nc(-c4ccccc4O)c3C2c2cccc(Cl)c2)cc1 (stereo not drawn),40.9*,-10.5,-6.7,i,i,10.2,12.5,
Cc1ccc(-c2ccc(/C=N\NC(=O)C3C(=O)NCC3c3ccccc3)o2)cc1Cl (stereo not drawn),42.7*,-13.5,-2.2,i,i,34.9,13.5,
c1ccc(-c2csc(CN3CCCCC3)n2)cc1,nt,nt,nt,nt,i,nt,nt,
O=C(CN1C(=O)NC2(CCCc3ccccc32)C1=O)NCc1ccc(Cl)cc1Cl (stereo not drawn),11.5,-16.7,-1.9,i,i,nt,nt,
Cc1cc(O)c(Sc2ncn[nH]2)cc1NS(=O)(=O)c1ccc(Cl)cc1,-1.5,nt,6.5,nt,i,nt,nt,
CCOC(=O)c1c2c(n(C)c1C)C(=O)C(=O)c1ccc(Br)cc1-2,95.6*,1.9,-60.9,i,i,71.6*,5.8,Apaf1 inh interf=>100
COc1ccc(CC(NC(C)=O)C(=O)NC2CCN(C(=O)C3CCCCC3)CC2)cc1OC (stereo not drawn),-6.3,-24.1,2.2,i,i,nt,nt,
COC(=O)COc1cccc(-n2cnnn2)c1,-4.7,3.3,0.0,i,i,nt,nt,
N/C(COc1cc(Cl)cc(Cl)c1)=N\O,-6.8,-1.4,-6.1,i,i,nt,nt,
CN1CCN(C(=O)c2cc(Cl)ccc2NC(=O)c2ccc(Cl)cc2Cl)CC1,-6.6,-0.4,8.4,i,i,nt,nt,
CCOc1ccc(C(=O)NCC(C)C)cc1,10.1,-2.3,1.1,i,i,nt,nt,
Cc1ccc(NS(=O)(=O)c2csc(C(N)=O)c2)cc1C,4.4,-0.1,7.0,i,i,nt,nt,
CCOC(=O)c1c(-c2ccccc2)oc2ccc(OC(C)C(=O)O)cc12 (stereo not drawn),-0.6,-25.1,14.6,i,i,nt,nt,
CCCCC1=CC2=C(c3ccco3)C(=O)C(C)(OC(=O)c3ccc(OC)cc3)C(=O)C2=CN1C1CC1 (stereo not drawn),40.1*,nt,15.1,i,i,13.8,1.9,
SMILES,Apaf-1 inh,FID counter,UBC13 polyUb,ANO1 block,TMEM16A act,Apaf-1 inh conf2,Rh110 quench,others
N/C(=N\OC(=O)c1ccc(Cl)cc1Cl)c1cccnc1,76.2*,2.4,-4.8,i,i,8.7,5.0,
Clc1c2c(nc3ccccc13)CCC2,-0.6,-11.5,3.7,i,i,nt,nt,
COc1ccc(C(=O)c2c(-c3cccc(C)c3)oc3ccc(N4CCOCC4)cc23)cn1,26.9,-32.5,3.0,i,i,nt,nt,
COc1cc(CNc2ccc(O)cc2)cc(Br)c1OCc1ccccc1F,95.7*,1.1,0.0,i,i,23.3,14.1,
Cc1n[nH]c(C)c1S(=O)(=O)N1CCC(C(=O)Nc2cccc(F)c2)CC1,-8.6,13.9,-3.5,i,i,nt,nt,
O=C(NNC(=O)C1CCCN(S(=O)(=O)c2cccc(F)c2)C1)C1CC1 (stereo not drawn),11.7,2.0,-2.7,i,i,nt,nt,
CCN(CC)C(=O)[C@H]1C[C@H](CC(=O)NCCN2CCOCC2)C(=O)N2CCc3c([nH]c4cc(-c5ccco5)ccc34)[C@]12C,13.4,nt,nt,nt,nt,nt,nt,
CCc1ccc(NC(=O)[C@H](Cc2c[nH]c3ccccc23)NC(=O)[C@@H]2Cc3ccccc3CN2)cc1,41.1*,11.7,11.9,i,i,18.4,0.9,
CN(C)CCCN1c2ccccc2Sc2ccc(Cl)cc21,42.5*,20.9,18.2,i,i,15.5,7.6,
N#Cc1c(N)n(CCc2ccc(F)cc2)c2nc3ccccc3nc12,82.2*,-2.8,-12.5,i,i,19.2,10.2,
CCCCC[n+]1ccn(C2=C([O-])c3ccccc3C(=O)/C2=N\S(=O)(=O)c2ccc(Br)cc2)c1,61.0*,-6.9,-114.8,i,i,43.2*,4.5,Apaf1 inh interf=>100
CCOC(=O)c1cnc2ccccc2c1Nc1cc(C(=O)O)ccc1C,6.1,-12.9,-7.5,i,i,nt,nt,
COCCCNC1=C(Cl)C(=O)c2ccccc2C1=O,33.3,7.7,-280.1,i,i,nt,nt,
COC(=O)C(C)NC(=O)c1cn(-c2ccccc2OC)c(=O)c2ccccc12 (stereo not drawn),-2.1,-3.2,2.2,i,i,nt,nt,
CCC(CO)Oc1cc(NCc2ccc(C)cc2)c2ncn(C(C)C)c2c1 (stereo not drawn),41.0*,nt,-8.6,nt,i,21.5,4.2,
CC(C)(C)NC(=O)C[C@H]1C[C@H](C(=O)N2CCOCC2)[C@@]2(CCC3CCCC3)c3[nH]c4ccc(Cl)cc4c3CCN2C1=O,44.3*,nt,nt,nt,i,27.6,20.4,
COC(=O)C1=C(C)N(Cc2ccccc2)C(=NCc2ccc(OC)cc2)N[C@H]1c1ccccc1,51.3*,nt,43.8,nt,i,12.1,6.1,

# High-throughput results (PubChem BioAssay)
